Assay type in all cases: functional
One test relates to Spodoptera frugiperda. Description: Lethal concentration required for 50% mortality in Fall armyworm. The essentials:
(§1)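 Larvae exposed to multiple test rates, 16 insects per rate. Mortality scored 96 h post-infestation as percent control = (dead/total) × 100. LC50 in ppm, with confidence intervals, from Probit analysis with maximum quasi-likelihood curve fitting.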

Another test has as its system Heliothis virescens. Description: Lethal concentration required for 50% mortality in Tobacco budworm. The essentials: as §1
The next test deals with Periplaneta americana. Nature of the test: Ability to release internal calcium stores mediated by ryanodine receptor without activation of voltage-gated calcium channel of cockroach in CMT assay. The essentials: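 Embryonic Periplaneta americana neurons cultured 7–14 days on glass coverslips, loaded 30 min with Fura-2 AM (2 µM) plus 0.02% pluronic acid in saline (mM: NaCl 190, KCl 3.1, CaCl2 9.0, Tris 10.0, pH 7.2). Ratio imaging, 340/380 nm excitation, 510 nm emission, under perfusion. Caffeine 20 mM given first; only caffeine-responsive cells analysed. Test compounds applied 3 min at multiple rates (n ≥ 11).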

In brackets after ≈: the same amount, converted by molar mass.

The text below walks through data of ChEMBL document CHEMBL1143482, “Insecticidal anthranilic diamides: a new class of potent ryanodine receptor activators” (2005).

For orientation: LC50 means the concentration that kills 50% of the test population. As to `Cc1cccc(C(=O)NC(C)C)c1NC(=O)c1ccc(C(F)(F)F)nc1C(C)C`, the LC50 with Spodoptera frugiperda is 9.6 µg/mL (≈ 23.6 µM); in the test on Heliothis virescens, 55.5 µg/mL (≈ 136 µM).
On to `CCn1nc(C(F)(F)F)cc1C(=O)Nc1c(C)cccc1C(=O)NC(C)C`, for which the LC50 in the test with Spodoptera frugiperda came to 34.8 µg/mL (≈ 91 µM); in the test on Heliothis virescens, 158 µg/mL (≈ 413 µM).
In the case of `Cc1cccc(C(=O)NC(C)C)c1NC(=O)c1cnc(C(F)(F)F)nc1C(C)C`, in the test on Periplaneta americana, the CMT is 26.6 µM. Also, the 50% lethal concentration (LC50) was 9.8 µg/mL (≈ 24 µM) in the test on Spodoptera frugiperda and 42.3 µg/mL (≈ 104 µM) with Heliothis virescens.
As for `Cc1cccc(C(=O)NC(C)C)c1NC(=O)c1ccc(C(F)(F)F)nc1C`, the LC50 in the test on Spodoptera frugiperda came out at 20.7 µg/mL (≈ 54.6 µM); in the test on Heliothis virescens, 327 µg/mL (≈ 862 µM).
Regarding `Cc1cc(C(F)(F)F)ccc1C(=O)Nc1c(C)cccc1C(=O)NC(C)C`, the figures for the median lethal concentration (LC50) with Spodoptera frugiperda and in the test with Heliothis virescens were 20.7 µg/mL (≈ 54.7 µM) and 256 µg/mL (≈ 675 µM), respectively.
In the same order, the values of `Cc1cccc(C(=O)NC(C)C)c1NC(=O)c1cnc(C(F)(F)F)nc1C` are 11.6 µg/mL (≈ 30.5 µM) and 102 µg/mL (≈ 269 µM).
For the molecule `CC(C)NC(=O)c1cccc(Cl)c1NC(=O)c1cc(C(F)(F)F)nn1-c1ccccc1Cl`, the CMT in the test on Periplaneta americana turned out to be 0.3 µM. For the same molecule, the figures for the LC50 in the test with Spodoptera frugiperda and in the test on Heliothis virescens were 0.1 µg/mL (≈ 0.206 µM) and 3 µg/mL (≈ 6.18 µM), respectively.
`Cc1cccc(C(=O)NC(C)C)c1NC(=O)c1cc(C(F)(F)F)nn1-c1ccccc1`: the LC50 amounted to 26 µg/mL (≈ 60.4 µM) in the test on Spodoptera frugiperda and 354 µg/mL (≈ 822 µM) in the test with Heliothis virescens.
The like results for `Cc1cccc(C(=O)NC(C)C)c1NC(=O)c1cc(C(F)(F)F)nn1-c1ccc(Cl)cc1` were, in that order, over 500 µg/mL and over 500 µg/mL.
On to `Cc1cccc(C(=O)NC(C)C)c1NC(=O)c1cc(C(F)(F)F)nn1C(C)C`, for which the LC50 was 11.1 µg/mL (≈ 28 µM) with Spodoptera frugiperda and 36.4 µg/mL (≈ 91.8 µM) in the test with Heliothis virescens.
Consider `Cc1cc(Cl)cc(C(=O)NC(C)C)c1NC(=O)c1cc(C(F)(F)F)nn1-c1ncccc1Cl`, for which, in the test with Periplaneta americana, the CMT was 0.1 µM. The molecule further gave a median lethal concentration (LC50) in the test with Heliothis virescens of 0.02 µg/mL (≈ 0.04 µM).
As for `Cc1cccc(C(=O)NC(C)C)c1NC(=O)c1cc(C(F)(F)F)nn1C`, the CMT in the test with Periplaneta americana was determined as 120 µM. For the same molecule, the results for the 50% lethal concentration (LC50) in the test with Spodoptera frugiperda and in the test on Heliothis virescens were 29.6 µg/mL (≈ 80.4 µM) and 130 µg/mL (≈ 353 µM), respectively.
In the case of `Cc1cc(C(F)(F)F)ccc1C(=O)Nc1ccccc1C(=O)NC(C)C`, the CMT with Periplaneta americana amounted to 39.3 µM. In addition, the median lethal concentration (LC50) in the test with Spodoptera frugiperda is 27.3 µg/mL (≈ 74.9 µM); with Heliothis virescens, over 500 µg/mL.
For the molecule `Cc1cccc(C(=O)NC(C)C)c1NC(=O)c1cc(C(F)(F)F)nn1-c1ccccc1Cl`, the CMT with Periplaneta americana was 0.2 µM. Moreover, the figures for the median lethal concentration (LC50) in the test with Spodoptera frugiperda and with Heliothis virescens were 0.05 µg/mL (≈ 0.108 µM) and 3.4 µg/mL (≈ 7.31 µM), respectively.
For `CC(C)NC(=O)c1cccc(Cl)c1NC(=O)c1cc(C(F)(F)F)nn1-c1ncccc1Cl`, the LC50 worked out at 0.1 µg/mL (≈ 0.206 µM) in the test with Spodoptera frugiperda and 0.4 µg/mL (≈ 0.823 µM) in the test with Heliothis virescens.
In the case of `CC1(C)C(C=C(Cl)Cl)C1C(=O)OC(C#N)c1cccc(Oc2ccccc2)c1` (stereo not drawn) [ALPHA-CYPERMETHRIN], the median lethal concentration (LC50) in the test with Spodoptera frugiperda was 2.1 µg/mL (≈ 5.04 µM); in the test on Heliothis virescens, 13.5 µg/mL (≈ 32.4 µM).
In the same order, the values of `Cc1cc(C(F)(F)F)ccc1C(=O)Nc1cccc(C)c1C(=O)NC(C)C` are 77 µg/mL (≈ 203 µM) and over 500 µg/mL.
Regarding `CCc1nc(C(F)(F)F)ncc1C(=O)Nc1c(C)cccc1C(=O)NC(C)C`, the median lethal concentration (LC50) stood at 9 µg/mL (≈ 22.8 µM) with Spodoptera frugiperda and 41 µg/mL (≈ 104 µM) in the test on Heliothis virescens.
Turning to `Cc1cccc(C(=O)NC(C)C)c1NC(=O)c1ccc(C(F)(F)F)cc1`, the LC50 in the test on Spodoptera frugiperda was 16.9 µg/mL (≈ 46.4 µM); in the test with Heliothis virescens, over 500 µg/mL.
Consider `CCc1nc(C(F)(F)F)ccc1C(=O)Nc1c(C)cccc1C(=O)NC(C)C`, for which the CMT with Periplaneta americana was 20.6 µM. The LC50 is 9.7 µg/mL (≈ 24.7 µM) in the test on Spodoptera frugiperda and 77.5 µg/mL (≈ 197 µM) with Heliothis virescens.
Consider `CNC(=O)c1cccc(C)c1NC(=O)c1ccc(C(F)(F)F)cc1C`, for which the LC50 is 60.1 µg/mL (≈ 172 µM) in the test with Spodoptera frugiperda and over 500 µg/mL in the test with Heliothis virescens.
`CCNC(=O)c1cccc(C)c1NC(=O)c1ccc(C(F)(F)F)cc1C`: the LC50 is 32.8 µg/mL (≈ 90 µM) in the test on Spodoptera frugiperda and over 500 µg/mL with Heliothis virescens.
As for `COC(=O)N(C(=O)N1CO[C@@]2(C(=O)OC)Cc3cc(Cl)ccc3C2=N1)c1ccc(OC(F)(F)F)cc1` [INDOXACARB], the 50% lethal concentration (LC50) was determined as 0.5 µg/mL (≈ 0.947 µM) in the test with Spodoptera frugiperda and 1.5 µg/mL (≈ 2.84 µM) in the test with Heliothis virescens.
On to `Cc1cccc(C(=O)NC(C)C)c1NC(=O)c1cc(C(F)(F)F)nn1-c1cccc(Cl)c1`, for which the median lethal concentration (LC50) in the test with Spodoptera frugiperda and in the test with Heliothis virescens was over 500 µg/mL in each case.
On to `Cc1cccc(C(=O)NC(C)C)c1NC(=O)c1cc(C(F)(F)F)nn1-c1ncccc1Cl`, for which, in the test with Periplaneta americana, the CMT was found to be 0.3 µM. In addition, the 50% lethal concentration (LC50) with Spodoptera frugiperda turned out to be 0.1 µg/mL (≈ 0.215 µM); in the test with Heliothis virescens it was 0.4 µg/mL (≈ 0.859 µM).
